The record followed here is paper PMC5573263 (Journal of medicinal chemistry, 2016).

The CLint scaled is the capacity of the preparation to metabolise the compound, expressed as a volume cleared per time.

Data set [1] in a line: Mouse liver microsome assay. The class given is in vitro ADME. Conditions: for metabolism of the C-4 carboxanilide aromatic ring: microsomal metabolism studies, in words; for CLint scaled at 0.08 uM: female, CD-1, mouse, liver microsomes, pH 7.4. In short, it runs like this: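 Pooled female CD-1 mouse liver microsomes in 0.1 M potassium phosphate (pH 7.4) with EDTA. Test compound (0.08 uM final) incubated with NADPH-regenerating system at 37 °C, shaken, in triplicate. At 0, 0.5, 1, 2 and 4 h, quenched with cold methanol containing 2 μM caffeine internal standard; UPLC-MS. Half-life from the decay slope; CLint scaled with 0.5 mg/mL protein, 45 mg microsome/g liver and 52 g liver/kg.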

Data set [2] in a line: Dose related exposure in the rat. The class given is in vivo. To be noted: data not shown.
The next data set is described as follows: Ames' assay. Type of data set: cell-based.

On to `COc1ccc(NC(=O)[C@H]2c3ccccc3C(=O)N(CC(C)C)[C@@H]2c2cccs2)cc1Cl` (racemic) [10b], for which, in data set [1], the “metabolism of the C-4 carboxanilide aromatic ring” value was “readily demethylated”.
Consider `CC(C)CN1C(=O)c2ccccc2[C@H](C(=O)Nc2cccc(C#N)c2)[C@H]1c1cccs1` (racemic) [10d], for which, in data set [1], the intrinsic clearance (CLint scaled) at 0.08 uM was 195 mL/min/kg and the “metabolism of the C-4 carboxanilide aromatic ring” value was “hydroxylated”.
The compound `CC(C)CN1C(=O)c2ccccc2[C@H](C(=O)Nc2ccc(F)c(C#N)c2)[C@H]1c1ccc(C#N)s1` (racemic) [11l] returned an intrinsic clearance (CLint scaled) at 0.08 uM in data set [1] of 44.7 mL/min/kg.
Still for that read-out and setting: then `CC(C)CN1C(=O)c2ccccc2[C@H](C(=O)Nc2ccc(F)c(C#N)c2)[C@H]1c1cn[nH]c1` (racemic) [11t], with 162 mL/min/kg; and `N#Cc1cc(NC(=O)[C@H]2c3ccccc3C(=O)N(CC(F)(F)F)[C@@H]2c2cn[nH]c2)ccc1F` (relative stereo) [13h, (3S*,4S*)-N-(3-Cyano-4-fluorophenyl)-1-oxo-3-(1H-pyrazol-4-yl)-2-(2,2,2-trifluoroethyl)-1,2,3,4-tetrahydroisoquinoline-4-carboxamide], with under 13.5 mL/min/kg.
`N#Cc1cc(NC(=O)[C@H]2c3ccccc3C(=O)N(CC(F)(F)F)[C@@H]2c2cccnc2)ccc1F` (relative stereo) [13i, (3S*,4S*)-N-(3-Cyano-4-fluorophenyl)-1-oxo-3-(pyridin-3-yl)-2-(2,2,2-trifluoroethyl)-1,2,3,4-tetrahydroisoquinoline-4-carboxamide]: the intrinsic clearance (CLint scaled) at 0.08 uM in data set [1] amounted to 33.1 mL/min/kg. Further, the dose related exposure entry in data set [2] is reported as “excellent dose related exposure”.
Take `N#Cc1cc(N)ccc1F` [3-cyano-4-fluoroaniline]: in the data set “Ames' assay”, the “Ames' assay result” value is recorded as “negative”.
